Results published in ChEMBL document CHEMBL1817562, “Docking and SAR studies of D- and L-isofagomine isomers as human β-glucocerebrosidase inhibitors” (Bioorg Med Chem, 2011).

Assays:
Helix pomatia = assay: Inhibition of snail beta-mannosidase assessed as production of p-nitrophenol at 1000 uM by spectrophotometry
Outline: (§1)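 p-Nitrophenyl glycoside matched to each enzyme, 2 mM, with enzyme at that enzyme's optimum pH: Penicillium decumbens α-L-rhamnosidase pH 4.0, bovine liver β-galactosidase pH 6.8, coffee bean α-galactosidase pH 6.5, jack bean α-mannosidase pH 4.5, snail β-mannosidase pH 4.5. Stopped with 400 mM Na2CO3; released p-nitrophenol read at 400 nm.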

[1] = Inhibition of rat intestinal maltase assessed as production of D-glucose using maltose as substrate after 10 to 30 mins by spectrophotometry
Outline: (§2)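 Enzymes were rice α-glucosidase at pH 5.0 and rat small-intestine brush border membranes (Kessler method) at pH 5.8. Each reaction contained 25 mM maltose and enzyme and was incubated 10–30 min at 37 °C. Reactions were stopped by heating at 100 °C for 3 min, then centrifuged. Released D-glucose was measured with a glucose test reagent by absorbance at 505 nm.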

Coffea = assay: Inhibition of coffee beans alpha-galactosidase assessed as production of p-nitrophenol at 1000 uM by spectrophotometry; outline: as §1
[2] = biological target: T1, Sucrase-isomaltase, intestinal (Rattus norvegicus, UniProt P23739); assay: Inhibition of rat intestinal sucrase assessed as release of D-glucose at by spectrophotometry
[3] = Inhibition of almond beta-glucosidase assessed as production of p-nitrophenol using p-nitrophenyl glycoside as substrate by spectrophotometry
[4] = Inhibition of rat intestinal cellobiase assessed as production of p-nitrophenol by spectrophotometry
[5] = biological target: Lactase/phlorizin hydrolase (Rattus norvegicus, UniProt Q02401); assay: Inhibition of rat intestinal lactase assessed as production of p-nitrophenol by spectrophotometry
[6] = biological target: T2, Tissue alpha-L-fucosidase (Bos taurus) (UniProt Q2KIM0); settings: 1000 uM
T2 sequence (whole entry): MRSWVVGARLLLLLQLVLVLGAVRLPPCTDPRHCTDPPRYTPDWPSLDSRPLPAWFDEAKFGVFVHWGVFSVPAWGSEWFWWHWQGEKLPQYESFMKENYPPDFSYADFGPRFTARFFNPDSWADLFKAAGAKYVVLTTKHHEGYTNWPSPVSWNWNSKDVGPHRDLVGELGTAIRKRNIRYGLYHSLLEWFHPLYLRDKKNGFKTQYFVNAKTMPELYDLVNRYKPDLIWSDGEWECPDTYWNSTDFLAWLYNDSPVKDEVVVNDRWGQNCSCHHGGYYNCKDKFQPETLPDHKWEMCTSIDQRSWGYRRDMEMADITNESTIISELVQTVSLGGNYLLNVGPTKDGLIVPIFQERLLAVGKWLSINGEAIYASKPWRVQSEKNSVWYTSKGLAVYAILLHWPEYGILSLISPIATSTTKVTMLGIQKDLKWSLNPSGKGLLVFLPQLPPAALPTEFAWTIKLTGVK

Canavalia ensiformis = assay: Inhibition of jack beans alpha-mannosidase assessed as production of p-nitrophenol at 1000 uM by spectrophotometry; outline: as §1
[7] = biological target: T1, Sucrase-isomaltase, intestinal; assay: Inhibition of rat intestinal isomaltase assessed as production of p-nitrophenol at by spectrophotometry
Penicillium decumbens = assay: Inhibition of Penicillium decumbens alpha-L-rhamnosidase assessed as production of p-nitrophenol at 1000 uM by spectrophotometry; outline: as §1
Oryza sativa = settings: 1000 uM
Beta-galactosidase = biological target: T3, Beta-galactosidase (Bos taurus, UniProt Q58D55); assay: Inhibition of bovine liver beta-galactosidase assessed as production of p-nitrophenol by spectrophotometry
T3 sequence (Q58D55 whole entry): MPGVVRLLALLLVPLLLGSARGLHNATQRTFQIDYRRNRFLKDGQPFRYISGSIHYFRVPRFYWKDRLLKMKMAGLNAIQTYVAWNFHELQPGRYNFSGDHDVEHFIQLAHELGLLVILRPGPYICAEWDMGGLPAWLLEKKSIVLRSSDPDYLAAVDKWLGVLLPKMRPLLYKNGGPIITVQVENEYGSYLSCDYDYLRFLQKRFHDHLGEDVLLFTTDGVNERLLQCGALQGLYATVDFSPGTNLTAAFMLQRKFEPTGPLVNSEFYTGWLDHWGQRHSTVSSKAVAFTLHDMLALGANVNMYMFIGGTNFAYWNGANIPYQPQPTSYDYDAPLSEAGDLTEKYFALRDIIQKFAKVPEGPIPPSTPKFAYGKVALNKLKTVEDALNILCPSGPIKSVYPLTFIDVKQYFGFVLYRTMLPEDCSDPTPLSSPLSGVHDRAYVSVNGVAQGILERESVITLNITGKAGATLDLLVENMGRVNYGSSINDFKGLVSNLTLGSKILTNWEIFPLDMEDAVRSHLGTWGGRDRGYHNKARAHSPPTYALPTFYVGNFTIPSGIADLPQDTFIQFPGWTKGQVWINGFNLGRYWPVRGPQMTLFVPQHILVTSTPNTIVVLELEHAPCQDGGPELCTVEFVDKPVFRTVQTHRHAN

[8] = Inhibition of rice alpha-glucosidase assessed as production of D-glucose using maltose as substrate after 10 to 30 mins by spectrophotometry; parameters: species or system Oryza sativa; outline: as §2
[9] = Inhibition of coffee beans alpha-galactosidase assessed as production of p-nitrophenol by spectrophotometry; parameters: species or system Coffea
Outline: (§3)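 Commercial enzymes were assayed at their own optimum pH: bovine epididymis α-L-fucosidase pH 5.5, bovine liver β-galactosidase pH 6.8, coffee bean α-galactosidase pH 6.5. Reactions contained 2 mM of the matching p-nitrophenyl glycoside plus enzyme. They were stopped with 400 mM Na2CO3, and released p-nitrophenol was read at 400 nm.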

[10] = biological target: T4, Glucosylceramidase (Bos taurus) (UniProt Q2KHZ8); assay: Inhibition of bovine liver beta-glucosidase assessed as production of p-nitrophenol using p-nitrophenyl glycoside as substrate at 1000 uM by spectrophotometry
T4 sequence (whole entry): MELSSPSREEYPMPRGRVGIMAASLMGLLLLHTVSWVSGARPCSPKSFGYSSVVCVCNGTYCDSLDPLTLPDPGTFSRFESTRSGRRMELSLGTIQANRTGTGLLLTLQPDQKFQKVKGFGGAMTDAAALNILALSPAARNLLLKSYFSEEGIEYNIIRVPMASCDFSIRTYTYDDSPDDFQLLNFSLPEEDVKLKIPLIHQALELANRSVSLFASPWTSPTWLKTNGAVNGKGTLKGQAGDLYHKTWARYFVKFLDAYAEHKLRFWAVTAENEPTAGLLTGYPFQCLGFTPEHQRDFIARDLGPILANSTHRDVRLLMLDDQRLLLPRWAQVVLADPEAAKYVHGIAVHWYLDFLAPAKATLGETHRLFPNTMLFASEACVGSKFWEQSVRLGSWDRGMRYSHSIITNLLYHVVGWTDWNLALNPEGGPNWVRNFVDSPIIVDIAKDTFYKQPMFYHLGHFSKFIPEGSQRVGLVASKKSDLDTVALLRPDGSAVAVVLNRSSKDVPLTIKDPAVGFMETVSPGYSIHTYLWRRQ

Prunus dulcis = settings: 1000 uM
[11] = biological target: Lactase/phlorizin hydrolase (Rattus norvegicus) (UniProt Q02401); settings: 1000 uM
Rattus norvegicus [12] = species on record: Rattus norvegicus; assay: Inhibition of rat intestinal cellobiase assessed as production of p-nitrophenol at 1000 uM by spectrophotometry
[13] = biological target: Sucrase-isomaltase, intestinal (Rattus norvegicus) (UniProt P23739); settings: 1000 uM
[14] = biological target: Sucrase-isomaltase, intestinal (Rattus norvegicus) (UniProt P23739); settings: 1000 uM; remark: listed apart in the source
[15] = biological target: T5, Beta-galactosidase (Bos taurus) (UniProt Q58D55); assay: Inhibition of bovine liver beta-galactosidase assessed as production of p-nitrophenol at 1000 uM by spectrophotometry; outline: as §1
T5 sequence (whole entry): T3 sequence (Q58D55 whole entry)

Rattus norvegicus [16] = species on record: Rattus norvegicus; settings: 1000 uM
[17] = biological target: T6, Lysosomal acid glucosylceramidase (Homo sapiens) (UniProt P04062); settings: 1000 uM
T6 sequence (whole entry): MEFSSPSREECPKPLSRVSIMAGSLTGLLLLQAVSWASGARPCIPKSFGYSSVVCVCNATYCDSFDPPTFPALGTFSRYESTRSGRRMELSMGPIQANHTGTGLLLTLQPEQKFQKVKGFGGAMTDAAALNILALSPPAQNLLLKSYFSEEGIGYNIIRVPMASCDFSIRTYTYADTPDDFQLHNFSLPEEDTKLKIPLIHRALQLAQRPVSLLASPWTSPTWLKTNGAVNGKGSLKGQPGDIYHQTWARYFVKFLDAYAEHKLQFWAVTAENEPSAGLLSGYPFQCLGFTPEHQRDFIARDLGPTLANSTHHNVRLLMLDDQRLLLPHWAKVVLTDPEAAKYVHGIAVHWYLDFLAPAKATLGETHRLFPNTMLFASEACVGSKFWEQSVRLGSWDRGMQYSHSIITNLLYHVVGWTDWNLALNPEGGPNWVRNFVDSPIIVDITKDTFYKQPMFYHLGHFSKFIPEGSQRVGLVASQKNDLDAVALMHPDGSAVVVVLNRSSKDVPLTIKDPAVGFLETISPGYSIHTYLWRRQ

[18] = biological target: T7, Tissue alpha-L-fucosidase (Bos taurus, UniProt Q2KIM0); assay: Inhibition of bovine epididymis alpha-L-fucosidase assessed as production of p-nitrophenol by spectrophotometry; outline: as §3
T7 sequence (Q2KIM0 whole entry): T2 sequence (whole entry)

[19] = Inhibition of rice alpha-glucosidase; parameters: species or system Oryza sativa; outline: as §2
[20] = Inhibition of rat intestinal maltase; outline: as §2

Sequence of Sucrase-isomaltase, intestinal (Rattus norvegicus) (P23739 1-1013 limits assumed): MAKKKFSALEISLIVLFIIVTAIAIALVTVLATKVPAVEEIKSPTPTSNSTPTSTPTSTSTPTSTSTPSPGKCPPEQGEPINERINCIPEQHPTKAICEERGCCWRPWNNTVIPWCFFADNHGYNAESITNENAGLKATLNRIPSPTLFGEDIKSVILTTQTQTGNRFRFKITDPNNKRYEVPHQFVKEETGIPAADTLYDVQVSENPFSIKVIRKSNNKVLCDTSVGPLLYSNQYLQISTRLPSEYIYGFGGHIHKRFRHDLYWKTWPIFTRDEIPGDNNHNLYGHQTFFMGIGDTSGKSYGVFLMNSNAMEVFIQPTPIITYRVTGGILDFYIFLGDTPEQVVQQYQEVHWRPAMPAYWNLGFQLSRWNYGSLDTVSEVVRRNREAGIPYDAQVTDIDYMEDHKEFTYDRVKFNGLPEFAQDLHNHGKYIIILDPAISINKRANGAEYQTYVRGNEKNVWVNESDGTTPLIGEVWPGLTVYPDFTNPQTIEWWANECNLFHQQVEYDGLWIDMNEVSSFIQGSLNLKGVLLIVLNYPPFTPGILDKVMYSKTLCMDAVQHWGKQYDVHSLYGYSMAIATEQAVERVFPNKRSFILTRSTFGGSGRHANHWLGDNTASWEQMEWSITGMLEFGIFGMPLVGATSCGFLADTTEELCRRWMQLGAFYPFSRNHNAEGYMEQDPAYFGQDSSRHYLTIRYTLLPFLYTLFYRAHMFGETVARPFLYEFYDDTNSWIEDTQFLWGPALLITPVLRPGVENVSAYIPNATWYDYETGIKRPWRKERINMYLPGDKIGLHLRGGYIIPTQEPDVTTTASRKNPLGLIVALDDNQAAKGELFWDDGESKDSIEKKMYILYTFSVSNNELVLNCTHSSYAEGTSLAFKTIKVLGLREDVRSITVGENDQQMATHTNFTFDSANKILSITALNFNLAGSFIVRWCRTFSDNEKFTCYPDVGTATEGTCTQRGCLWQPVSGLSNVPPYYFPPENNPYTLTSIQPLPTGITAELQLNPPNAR
Sequence of Sucrase-isomaltase, intestinal (Rattus norvegicus) (P23739 1014-1841 limits assumed): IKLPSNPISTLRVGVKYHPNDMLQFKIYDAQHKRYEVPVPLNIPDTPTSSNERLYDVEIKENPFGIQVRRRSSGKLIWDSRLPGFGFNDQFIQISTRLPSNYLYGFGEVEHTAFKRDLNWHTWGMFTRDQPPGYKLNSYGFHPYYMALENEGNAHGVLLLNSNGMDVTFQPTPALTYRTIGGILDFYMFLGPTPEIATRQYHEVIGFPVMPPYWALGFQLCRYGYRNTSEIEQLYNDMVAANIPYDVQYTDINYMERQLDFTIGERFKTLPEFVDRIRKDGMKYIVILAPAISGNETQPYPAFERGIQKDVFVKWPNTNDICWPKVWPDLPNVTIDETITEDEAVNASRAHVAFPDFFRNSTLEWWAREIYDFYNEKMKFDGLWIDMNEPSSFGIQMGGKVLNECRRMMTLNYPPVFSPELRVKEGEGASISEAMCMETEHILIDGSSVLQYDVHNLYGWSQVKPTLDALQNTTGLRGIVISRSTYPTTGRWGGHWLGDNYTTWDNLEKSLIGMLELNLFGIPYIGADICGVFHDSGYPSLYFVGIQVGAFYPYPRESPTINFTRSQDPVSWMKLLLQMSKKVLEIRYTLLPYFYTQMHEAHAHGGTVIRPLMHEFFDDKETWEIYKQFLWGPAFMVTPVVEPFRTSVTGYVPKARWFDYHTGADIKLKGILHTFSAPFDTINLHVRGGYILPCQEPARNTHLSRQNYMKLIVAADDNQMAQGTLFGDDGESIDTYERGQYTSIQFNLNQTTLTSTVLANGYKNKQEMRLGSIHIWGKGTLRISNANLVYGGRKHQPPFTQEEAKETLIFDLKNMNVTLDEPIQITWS
T1 sequence (P23739 1-1013 limits assumed): as the sequence (P23739 1-1013 limits assumed) above
T1 sequence (P23739 1014-1841 limits assumed): as the sequence (P23739 1014-1841 limits assumed) above
Sequence of Lactase/phlorizin hydrolase (Q02401 868-1928 limits assumed): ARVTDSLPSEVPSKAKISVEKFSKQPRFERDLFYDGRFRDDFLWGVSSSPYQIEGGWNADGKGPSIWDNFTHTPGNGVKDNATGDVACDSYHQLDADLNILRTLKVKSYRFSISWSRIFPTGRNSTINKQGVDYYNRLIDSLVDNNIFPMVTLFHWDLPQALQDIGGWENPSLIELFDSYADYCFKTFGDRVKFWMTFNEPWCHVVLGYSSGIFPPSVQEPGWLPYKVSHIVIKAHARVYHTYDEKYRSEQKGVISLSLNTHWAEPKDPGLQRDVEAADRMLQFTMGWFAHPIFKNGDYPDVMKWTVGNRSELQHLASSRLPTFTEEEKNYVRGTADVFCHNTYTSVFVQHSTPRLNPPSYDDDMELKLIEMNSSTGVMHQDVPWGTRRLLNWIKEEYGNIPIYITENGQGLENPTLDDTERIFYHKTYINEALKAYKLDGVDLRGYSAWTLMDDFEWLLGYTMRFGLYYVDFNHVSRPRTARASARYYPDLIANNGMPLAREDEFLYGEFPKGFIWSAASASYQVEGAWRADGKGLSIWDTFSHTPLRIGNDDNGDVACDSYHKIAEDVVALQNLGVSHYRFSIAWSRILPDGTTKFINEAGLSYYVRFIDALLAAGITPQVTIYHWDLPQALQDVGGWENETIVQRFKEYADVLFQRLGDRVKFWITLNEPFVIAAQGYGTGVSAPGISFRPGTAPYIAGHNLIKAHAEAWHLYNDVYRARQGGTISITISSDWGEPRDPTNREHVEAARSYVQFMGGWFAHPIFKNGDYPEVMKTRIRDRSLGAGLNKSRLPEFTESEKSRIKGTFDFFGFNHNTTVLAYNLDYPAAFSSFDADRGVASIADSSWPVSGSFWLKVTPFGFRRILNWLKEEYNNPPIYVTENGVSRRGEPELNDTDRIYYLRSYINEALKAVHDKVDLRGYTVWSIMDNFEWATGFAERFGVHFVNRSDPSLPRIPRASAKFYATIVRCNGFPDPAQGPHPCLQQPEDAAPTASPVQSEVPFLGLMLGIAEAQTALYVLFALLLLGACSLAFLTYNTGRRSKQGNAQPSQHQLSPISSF
Sequence of Lactase/phlorizin hydrolase (Rattus norvegicus) (Q02401 868-1928 limits assumed): as above

Compound	inhibition (Helix pomatia) [%]	IC50 [1] [µM]	inhibition (Coffea) [%]	IC50 [2] [µM]	IC50 [3] [µM]	IC50 [4] [µM]	IC50 [5] [µM]	inhibition [6] [%]	inhibition (Canavalia ensiformis) [%]	inhibition (Penicillium decumbens) [%]	inhibition (Oryza sativa) [%]	IC50 [8] [µM]	IC50 [9] [µM]	inhibition [10] [%]	inhibition (Prunus dulcis) [%]	inhibition [13] [%]	inhibition [14] [%]	inhibition (Rattus norvegicus [16]) [%]	inhibition [17] [%]	also measured
OC[C@H]1CNC[C@@H](O)[C@@H]1O [AFEGOSTAT]	< 50	653	< 50	531	0.98	0.3	0.12	< 50	< 50	< 50	< 50									IC50 [7]: 290 µM; IC50 (Beta-galactosidase): 3.6 µM
OC[C@H]1CNC[C@@H](O)[C@H]1O	< 50				3.2	4.5	0.51	< 50	< 50	< 50	< 50		144			< 50	< 50	< 50		IC50 (Beta-galactosidase): 21 µM
OC[C@@H]1CNC[C@H](O)[C@@H]1O	< 50				983	607	90	< 50	< 50	< 50	< 50		450	< 50		< 50	< 50	< 50	< 50	inhibition [15]: < 50%
OCC1(O)CNC[C@H]1O (single isomer, unassigned)																				Ki [19]: 4 µM; Ki [20]: 6 µM

Second part, led by results:

inhibition (Helix pomatia) [%]	IC50 [1] [µM]	inhibition (Coffea) [%]	IC50 [2] [µM]	IC50 [3] [µM]	IC50 [4] [µM]	IC50 [5] [µM]	inhibition [6] [%]	inhibition (Canavalia ensiformis) [%]	inhibition (Penicillium decumbens) [%]	inhibition (Oryza sativa) [%]	IC50 [8] [µM]	IC50 [9] [µM]	inhibition [10] [%]	inhibition (Prunus dulcis) [%]	inhibition [13] [%]	inhibition [14] [%]	inhibition (Rattus norvegicus [16]) [%]	inhibition [17] [%]	Compound	also measured
< 50	0.65			80	327			< 50	< 50		0.03	880	< 50						OC[C@H]1NC[C@H](O)[C@@H](O)[C@@H]1O [DUVOGLUSTAT]	
< 50	113	< 50	34				< 50	< 50	< 50		320			< 50					OC[C@H]1NCC[C@@H](O)[C@@H]1O [FAGOMINE]	inhibition [11]: < 50%; inhibition (Rattus norvegicus [12]): < 50%; IC50 [7]: 37 µM
< 50							< 50	< 50	< 50	< 50		8	< 50	< 50	< 50	< 50	< 50	< 50	OC[C@H]1NCC[C@@H](O)[C@H]1O	inhibition [11]: < 50%; inhibition [15]: < 50%; inhibition (Rattus norvegicus [12]): < 50%
< 50	357	< 50	225		809	122		< 50	< 50		188		< 50	< 50	< 50			< 50	OC[C@@H]1NCC[C@@H](O)[C@H]1O	IC50 [18]: 260 µM
